# Measured values gathered from unrelated publications.
# KIT: Mast/stem cell growth factor receptor Kit (KIT, Homo sapiens, UniProt P10721)
SMILES,target,observed,mode,method,endpoint,value
Cc1ccc(NC(=O)c2ccc(CN3CCS(=N)(=O)CC3)cc2)cc1Nc1nccc(-c2cccnc2)n1,KIT,binding,,competition with immobilised ligand,Kd,11 nM
CN(C)c1ccc(C=C2C(=O)Nc3ccccc32)cc1,KIT,enzyme activity,inhibitor,radiometric,IC50,84 nM
CN1CCN(c2ccc(Nc3ncc4cc(C#N)c(=O)n(C5CCCC5)c4n3)cc2)CC1,KIT,enzyme activity,inhibitor,,IC50,42 nM
CNC(=O)c1cc2c(Oc3ccc(NC(=O)C4(C(=O)Nc5ccc(F)cc5)CC4)cc3)ccnc2cc1OC,"Mast/stem cell growth factor receptor Kit (KIT, Homo sapiens, UniProt P10721, V560G)",enzyme activity,inhibitor,radiometric,IC50,15 nM
C=CC(=O)Nc1cccc(CN2C(=O)N(c3c(Cl)c(OC)cc(OC)c3Cl)Cc3cnc(NCCCCN(CC)CC)nc32)c1,KIT,binding,,competition with immobilised ligand,Kd,420 nM
Cc1cnc(-c2ccc(-c3ccc(NC(=O)Nc4c(F)cc(F)cc4F)cc3F)c3c2C(=O)NC3)[nH]1,KIT,enzyme activity,inhibitor,,IC50,29.8 nM
CCN1CCN(Cc2ccc(C(=O)Nc3ccc(C)c(Oc4ccc5c(c4)CC(=O)N5)c3)cc2C(F)(F)F)CC1,KIT,enzyme activity,inhibitor,,IC50,> 10000 nM
COc1ccc2c(Oc3ccc4c(C(=O)Nc5ccccc5N)cccc4c3)ccnc2c1,KIT,enzyme activity,inhibitor,,IC50,4 nM
